From ChEMBL document CHEMBL2010694, “Indolyl and dihydroindolyl N-glycinamides as potent and in vivo active NPY5 antagonists” (Bioorg Med Chem Lett, 2012)
≈ marks a conversion by molar mass, not a printed value.

Assays:
[1] = Lipophilicity, log D of the compound at pH 7.4; format: physicochemical; conditions: buffer
[2] = Half life in Sprague-Dawley rat plasma at 2 mg/kg, po and 1 mg/kg, iv after 24 hrs wash out period by HPLC analysis; format: ADME, organism-based
Summary of the method: (§1)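 Male Sprague-Dawley rats (200–250 g), jugular and carotid artery cannulated; compound dissolved in 20% beta cyclodextrin, pH adjusted with methane sulfonic acid. Serial blood sampled at 12 time points over 24 h post dose by automated sampler; plasma from centrifugation analysed by HPLC; PK parameters by non-compartmental analysis of plasma concentration–time profile.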

[3] = Clearance in Sprague-Dawley rat plasma at 2 mg/kg, po and 1 mg/kg, iv after 24 hrs wash out period by HPLC analysis; format: ADME, organism-based; summary of the method: as §1
Plasma [4] = experiment: Plasma concentration in Sprague-Dawley rat at 10 mg/kg, po by LC-MS/MS analysis; format: ADME, organism-based; parameters: dose 10 mg/kg, route oral; conditions: in vivo
Summary of the method: (§2)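 Male Sprague-Dawley rats (300–350 g), femoral artery cannulated; single 10 mg/kg oral dose in an appropriate vehicle, N = 3. Blood taken predose, 1, 2 and 4 h; brains then collected and stored at -80 °C. Equal portions of plasma or homogenized brain from the three rats pooled per time point, protein precipitated, quantified by LC/MS/MS.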

Liver microsomes [5] = experiment: Intrinsic clearance in rat liver microsomes at 1 uM by LC/MS analysis; format: ADME, Microsome
Summary of the method: (§3)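 Compound incubated with human or rat liver microsomes; reaction quenched with acetonitrile, centrifuged, and remaining drug in supernatant measured by LC/MS to estimate T1/2, from which intrinsic clearance was derived.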

[6] = Plasma concentration in cPP-induced feeding Sprague-Dawley rat model at 10 mg/kg, po after 1 hr; format: ADME, organism-based; parameters: dose 10 mg/kg, route oral
Summary of the method: (§4)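 Satellite animals from the cPP feeding study dosed orally at 0.1, 1 or 10 mg/kg; plasma (ng/mL) and brain (ng/g) levels measured 1 h after dosing.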

[7] = Clearance in Sprague-Dawley rat blood at 2 mg/kg, po and 1 mg/kg, iv after 24 hrs wash out period by HPLC analysis; format: ADME, organism-based; conditions: whole blood; summary of the method: as §1
[8] = Absolute oral bioavailability in Sprague-Dawley rat at 2 mg/kg after 24 hrs wash out period by HPLC analysis; format: ADME, organism-based; conditions: in vivo; summary of the method: as §1
Brain [9] = experiment: Drug uptake in Sprague-Dawley rat brain at 10 mg/kg, po by LC-MS/MS analysis; format: ADME, organism-based; parameters: dose 10 mg/kg, route oral; conditions: in vivo, read-out: Drug uptake; summary of the method: as §2
[10] = Cmax in Sprague-Dawley rat plasma at 2 mg/kg, po and 1 mg/kg, iv after 24 hrs wash out period by HPLC analysis; format: ADME, organism-based; summary of the method: as §1
Cytochrome P450 3A4 = Cytochrome P450 3A4 (Homo sapiens, UniProt P08684); experiment: Inhibition of CYP3A4; format: ADME
Sequence of Cytochrome P450 3A4 (P08684 whole entry): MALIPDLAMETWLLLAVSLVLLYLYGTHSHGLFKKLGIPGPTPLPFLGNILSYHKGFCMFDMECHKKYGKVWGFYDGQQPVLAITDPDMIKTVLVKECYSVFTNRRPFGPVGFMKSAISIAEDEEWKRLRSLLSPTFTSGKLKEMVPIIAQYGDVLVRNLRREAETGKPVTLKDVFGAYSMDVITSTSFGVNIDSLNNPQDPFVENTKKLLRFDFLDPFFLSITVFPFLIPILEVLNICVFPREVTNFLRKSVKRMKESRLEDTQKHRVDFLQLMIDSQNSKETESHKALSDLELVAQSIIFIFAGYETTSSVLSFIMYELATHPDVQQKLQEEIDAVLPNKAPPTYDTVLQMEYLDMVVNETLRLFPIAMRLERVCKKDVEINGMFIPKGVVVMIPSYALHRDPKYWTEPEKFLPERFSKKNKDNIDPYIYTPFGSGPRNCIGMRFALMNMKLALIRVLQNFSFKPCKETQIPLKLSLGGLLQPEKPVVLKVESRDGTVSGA

Cytochrome P450 1A2 = biological target: T1, Cytochrome P450 1A2 (Homo sapiens, UniProt P05177); experiment: Inhibition of CYP1A2; format: ADME
T1 sequence (P05177 whole entry): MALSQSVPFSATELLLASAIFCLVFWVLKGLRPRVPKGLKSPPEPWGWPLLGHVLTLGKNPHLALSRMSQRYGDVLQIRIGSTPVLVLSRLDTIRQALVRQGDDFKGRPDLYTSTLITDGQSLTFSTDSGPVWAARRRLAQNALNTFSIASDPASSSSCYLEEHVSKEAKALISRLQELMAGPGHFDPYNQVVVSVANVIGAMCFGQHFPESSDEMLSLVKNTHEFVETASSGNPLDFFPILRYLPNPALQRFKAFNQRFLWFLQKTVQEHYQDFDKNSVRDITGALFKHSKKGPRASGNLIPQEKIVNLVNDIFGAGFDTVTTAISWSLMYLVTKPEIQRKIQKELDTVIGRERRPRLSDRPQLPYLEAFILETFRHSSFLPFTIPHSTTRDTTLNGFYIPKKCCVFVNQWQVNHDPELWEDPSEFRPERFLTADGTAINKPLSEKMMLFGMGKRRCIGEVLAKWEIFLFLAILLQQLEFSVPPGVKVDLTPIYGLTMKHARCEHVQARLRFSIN

[11] = Plasma concentration in cPP-induced feeding Sprague-Dawley rat model at 0.1 mg/kg, po after 1 hr; format: ADME, organism-based; parameters: dose 0.1 mg/kg, route oral; summary of the method: as §4
[12] = Drug uptake in cPP-induced feeding Sprague-Dawley rat model brain at 0.1 mg/kg, po after 1 hr; format: ADME, organism-based; parameters: dose 0.1 mg/kg, route oral; conditions: read-out: Drug uptake; summary of the method: as §4
[13] = biological target: T2, Neuropeptide Y receptor type 5 (Homo sapiens, UniProt Q15761); experiment: Displacement of [125I]peptide YY from human NPY5 receptor
T2 sequence (Q15761 whole entry): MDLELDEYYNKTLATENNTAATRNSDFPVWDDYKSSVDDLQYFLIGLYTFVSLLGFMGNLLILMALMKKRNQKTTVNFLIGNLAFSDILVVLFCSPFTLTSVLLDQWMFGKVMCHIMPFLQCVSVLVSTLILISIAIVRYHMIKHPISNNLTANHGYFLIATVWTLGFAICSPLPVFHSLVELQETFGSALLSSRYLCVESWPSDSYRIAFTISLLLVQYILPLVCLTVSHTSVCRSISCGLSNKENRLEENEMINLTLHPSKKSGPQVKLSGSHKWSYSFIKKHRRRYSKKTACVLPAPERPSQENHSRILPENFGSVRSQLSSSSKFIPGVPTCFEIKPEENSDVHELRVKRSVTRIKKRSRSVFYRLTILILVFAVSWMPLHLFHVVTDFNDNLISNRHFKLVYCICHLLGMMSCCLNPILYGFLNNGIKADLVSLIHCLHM

Cytochrome P450 2C8 = biological target: T3, Cytochrome P450 2C8 (Homo sapiens, UniProt P10632); experiment: Inhibition of CYP2C8; format: ADME
T3 sequence (P10632 whole entry): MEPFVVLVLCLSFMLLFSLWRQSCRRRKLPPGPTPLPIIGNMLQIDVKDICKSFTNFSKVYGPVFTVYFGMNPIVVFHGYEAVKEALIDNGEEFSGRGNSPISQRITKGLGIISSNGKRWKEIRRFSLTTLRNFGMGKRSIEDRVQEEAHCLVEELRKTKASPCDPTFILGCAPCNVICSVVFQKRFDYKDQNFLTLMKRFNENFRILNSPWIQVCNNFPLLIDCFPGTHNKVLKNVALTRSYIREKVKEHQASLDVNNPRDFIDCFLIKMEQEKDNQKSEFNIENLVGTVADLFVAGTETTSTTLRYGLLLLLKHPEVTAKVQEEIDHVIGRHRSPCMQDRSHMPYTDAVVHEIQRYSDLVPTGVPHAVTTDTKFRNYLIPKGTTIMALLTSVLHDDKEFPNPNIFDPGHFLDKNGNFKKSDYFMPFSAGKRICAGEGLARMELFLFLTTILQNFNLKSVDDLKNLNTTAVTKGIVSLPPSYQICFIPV

[14] = Drug uptake in cPP-induced feeding Sprague-Dawley rat model brain at 1 mg/kg, po after 1 hr; format: ADME, organism-based; parameters: dose 1 mg/kg, route oral; conditions: read-out: Drug uptake; summary of the method: as §4
Rattus norvegicus = experiment: Antiobesity activity in po dosed cPP-induced feeding Sprague-Dawley rat model assessed as reduction in food intake measured 1 hr post cpp challenge; format: functional
Summary of the method: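 Rats pretreated orally at 0.1, 1 or 10 mg/kg (vehicle 20% cyclodextrin) 1 h before intracerebroventricular infusion of Y5-selective peptide agonist cPP, 0.6 nmol in normal saline; food intake recorded, n = 7–14 per group.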

Brain [15] = experiment: Drug uptake in Sprague-Dawley rat brain assessed as 2-(5-chloro-1H-indol-1-yl)-N-(4-((propan-2-ylsulfonamido)methyl)cyclohexyl)acetamide level at 10 mg/kg, po after 1 hr by LC-MS/MS analysis; format: ADME, organism-based; parameters: dose 10 mg/kg, route oral; conditions: in vivo, read-out: Drug uptake; summary of the method: as §2
[16] = Protein binding in human; format: ADME, organism-based; conditions: plasma, read-out: PB (converted)
Cytochrome P450 2D6 = Cytochrome P450 2D6 (Homo sapiens, UniProt P10635); experiment: Inhibition of CYP2D6; format: ADME
Sequence of Cytochrome P450 2D6 (P10635 whole entry): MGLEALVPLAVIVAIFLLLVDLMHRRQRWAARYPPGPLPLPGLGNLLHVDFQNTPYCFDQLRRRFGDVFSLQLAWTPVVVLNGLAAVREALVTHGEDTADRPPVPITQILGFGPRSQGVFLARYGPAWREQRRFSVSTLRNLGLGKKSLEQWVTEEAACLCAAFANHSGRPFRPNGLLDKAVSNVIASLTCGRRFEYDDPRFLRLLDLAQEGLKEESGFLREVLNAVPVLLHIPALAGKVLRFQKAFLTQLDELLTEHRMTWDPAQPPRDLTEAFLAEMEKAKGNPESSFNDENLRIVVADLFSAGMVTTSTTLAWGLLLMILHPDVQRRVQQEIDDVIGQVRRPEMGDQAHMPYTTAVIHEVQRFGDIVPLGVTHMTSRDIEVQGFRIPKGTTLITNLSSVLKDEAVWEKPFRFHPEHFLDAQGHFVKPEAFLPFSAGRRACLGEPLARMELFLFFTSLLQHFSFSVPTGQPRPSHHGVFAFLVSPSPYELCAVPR

[17] = Drug uptake in cPP-induced feeding Sprague-Dawley rat model brain at 10 mg/kg, po after 1 hr; format: ADME, organism-based; parameters: dose 10 mg/kg, route oral; conditions: read-out: Drug uptake; summary of the method: as §4
[18] = Solubility of the compound at pH 7.4; format: physicochemical; conditions: buffer
Plasma [19] = experiment: Plasma concentration in Sprague-Dawley rat assessed as 2-(5-chloro-1H-indol-1-yl)-N-(4-((propan-2 ylsulfonamido)methyl)cyclohexyl)acetamide level at 10 mg/kg, po after 1 hr by LC-MS/MS analysis; format: ADME, organism-based; parameters: dose 10 mg/kg, route oral; conditions: in vivo; summary of the method: as §2
Cytochrome P450 2C19 = Cytochrome P450 2C19 (Homo sapiens, UniProt P33261); experiment: Inhibition of CYP2C19; format: ADME
Sequence of Cytochrome P450 2C19 (P33261 whole entry): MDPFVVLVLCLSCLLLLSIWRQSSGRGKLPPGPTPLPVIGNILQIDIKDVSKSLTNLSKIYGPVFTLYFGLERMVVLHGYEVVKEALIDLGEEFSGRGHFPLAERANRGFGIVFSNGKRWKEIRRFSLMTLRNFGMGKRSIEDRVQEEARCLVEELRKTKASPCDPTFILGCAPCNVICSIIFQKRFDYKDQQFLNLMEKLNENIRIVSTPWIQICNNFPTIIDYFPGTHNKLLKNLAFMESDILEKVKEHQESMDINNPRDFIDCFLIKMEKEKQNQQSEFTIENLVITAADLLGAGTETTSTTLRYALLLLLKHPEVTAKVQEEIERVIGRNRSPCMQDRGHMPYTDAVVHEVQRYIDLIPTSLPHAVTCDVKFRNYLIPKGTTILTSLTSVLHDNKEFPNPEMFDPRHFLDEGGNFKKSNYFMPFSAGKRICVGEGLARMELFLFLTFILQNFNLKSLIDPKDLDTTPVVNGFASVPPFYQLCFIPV

[20] = Tmax in Sprague-Dawley rat plasma at 2 mg/kg, po and 1 mg/kg, iv after 24 hrs wash out period by HPLC analysis; format: ADME, organism-based; summary of the method: as §1
Liver microsomes [21] = experiment: Intrinsic clearance in human liver microsomes at 1 uM by LC/MS analysis; format: ADME, Microsome; summary of the method: as §3
[22] = Plasma concentration in cPP-induced feeding Sprague-Dawley rat model at 1 mg/kg, po after 1 hr; format: ADME, organism-based; parameters: dose 1 mg/kg, route oral; summary of the method: as §4
[23] = Volume of distribution at steady state in Sprague-Dawley rat plasma at 2 mg/kg, po and 1 mg/kg, iv after 24 hrs wash out period by HPLC analysis; format: ADME, organism-based; conditions: read-out: Vdss; summary of the method: as §1

logD [1]: 1.2
half-life [2]: 7.2 h
clearance [3]: 10 mL/min/kg
concentration (Plasma [4]): 751 nM
CLH (Liver microsomes [5]): 11 mL/min
concentration at 1 h [6]: 1260 ng/mL
clearance [7]: 15 mL/min/kg
bioavailability [8]: 79%
concentration (Brain [9]): 54 nM
Cmax [10]: 480 ng/mL
inhibition (INH) (Cytochrome P450 3A4): Not Active
inhibition (INH) (Cytochrome P450 1A2): Not Active
concentration at 1 h [11]: 84 ng/mL
concentration at 1 h [12]: 6 ng/g
Ki [13]: 0.3 nM
inhibition (INH) (Cytochrome P450 2C8): Not Active
concentration at 1 h [14]: 38 ng/g
concentration (Brain [15]): 641 nM
fraction unbound [16]: 0.004
inhibition (INH) (Cytochrome P450 2D6): Not Active
concentration at 1 h [17]: 132 ng/g
solubility [18]: 160 µM (≈ 68.2 µg/mL)
concentration (Plasma [19]): 8010 nM
inhibition (INH) (Cytochrome P450 2C19): Not Active
Tmax [20]: 2 h
CLH (Liver microsomes [21]): 1.9 L/min
concentration at 1 h [22]: 613 ng/mL
Vd [23]: 2.8 L/kg
Compound: CC(C)S(=O)(=O)NC[C@H]1CC[C@H](NC(=O)Cn2ccc3cc(Cl)ccc32)CC1
Activity (Rattus norvegicus): Dose-dependent effect
minimal effective dose (Rattus norvegicus; read-out: MED): 0.1 mg/kg
